Source: ChEMBL document CHEMBL1139008, “Synthesis and antiviral evaluation of alkoxyalkyl derivatives of 9-(S)-(3-hydroxy-2-phosphonomethoxypropyl)adenine against cytomegalovirus and orthopoxviruses” (J Med Chem, 2006)

Columns and labels:
Cowpox virus = assay: Antiviral activity against Cowpox virus Brighton replication in HFF cells; assay type: functional, organism-based
HFF [1] = assay: Cytotoxicity against HFF cell; assay type: functional; settings: Homo sapiens
Vaccinia virus = assay: Antiviral activity against Vaccinia virus Copenhagen replication in HFF cells; assay type: functional, organism-based; settings: Orthopoxvirus vaccinia
HFF [2] = assay: Selectivity index, CC50 in HFF cell/ EC50 against MCMV; assay type: functional
Outline: (§1)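 Selectivity index is the ratio of CC50 (HFF neutral red uptake) to EC50 from the matching plaque reduction assay.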

HFF [3] = assay: Selectivity index, CC50 in HFF cell/ EC50 against vaccinia virus; assay type: functional; outline: as §1
HFF [4] = assay: Selectivity index, CC50 in HFF cell/ EC50 against HCMV; assay type: functional; outline: as §1
Murid betaherpesvirus 1 = assay: Antiviral activity against MCMV Smith replication; assay type: functional, organism-based; settings: Murid betaherpesvirus 1, Smith
Outline: (§2)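 Plaque reduction used HCMV AD-169 in HFF cells (plated 2 days ahead) or MCMV Smith in MEF cells (plated 1 day ahead), at 20-30 PFU/well in triplicate with 1 h adsorption. Infected cells were then given MEM (2% FBS) with compound diluted 1:5 from 100 µM. Plates ran 7 days (MCMV) or 8 days (HCMV) at 37 °C, followed by 6 h neutral red staining. EC50 is the concentration giving 50% plaque reduction.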

HFF [5] = assay: Selectivity index, CC50 in HFF cell/ EC50 against cowpox virus; assay type: functional; outline: as §1
Human betaherpesvirus 5 = assay: Antiviral activity against HCMV AD-169 replication; assay type: functional, organism-based; settings: Human betaherpesvirus 5, AD-169; outline: as §2

| Structure (SMILES) | EC50 (Cowpox virus) | CC50 (HFF [1]) | EC50 (Vaccinia virus) | Selectivity index (HFF [2]) | Selectivity index (HFF [3]) | Selectivity index (HFF [4]) | EC50 (Murid betaherpesvirus 1) | Selectivity index (HFF [5]) | EC50 (Human betaherpesvirus 5) |
| --- | --- | --- | --- | --- | --- | --- | --- | --- | --- |
| Nc1ccn(C[C@@H](CO)OCP(=O)(O)O)c(=O)n1.O.O [CIDOFOVIR] | 30700 nM | > 317000 nM | 25300 nM | >7925 | >12.5 | >264 | 40 nM | >10.3 | 1200 nM |
| CCCCCCCC/C=C\CCCCCCCCOCCCOP(=O)([O-])CO[C@H](CO)Cn1cnc2c(N)ncnc21.[Na+] | 34 nM | 74800 nM | 18 nM | 750 | 4156 | 25000 | 100 nM | 2200 | 3 nM |
| CCCCCCCCCCCCCCCCOCCCOP(=O)([O-])CO[C@H](CO)Cn1cnc2c(N)ncnc21.[Na+] |  | 9700 nM |  | 485 | 970 | 3233 | 2 nM | 485 | 3 nM |
| Nc1ncnc2c1ncn2C[C@@H](CO)OCP(=O)(O)O |  | > 289000 nM |  | >181 | >107 | >352 | 160 nM | >72 | 820 nM |
| CCCCCCCC/C=C\CCCCCCCCOCCOP(=O)([O-])CO[C@H](CO)Cn1cnc2c(N)ncnc21.[Na+] | 7 nM | 6300 nM | 3 nM | 158 | 2100 | 2100 | 40 nM | 900 | 3 nM |
| CCCCCCCCCCCCCCCCCCOCCOP(=O)([O-])CO[C@H](CO)Cn1cnc2c(N)ncnc21.[Na+] |  | 1500 nM |  | 500 | 150 | 500 | 3 nM | 75 | 3 nM |
| CCCCCCCCCCCCCCCCOCCCOP(=O)(O)CO[C@H](CO)Cn1ccc(N)nc1=O [BRINCIDOFOVIR] | 60 nM |  | 80 nM |  |  |  | 0.9 nM |  | 0.9 nM |
| CCCCCCCCCCCCCCCCCCOCCOP(=O)(O)CO[C@H](CO)Cn1ccc(N)nc1=O | 300 nM |  | 200 nM |  |  |  | 1 nM |  | 0.9 nM |
